Measurements published in ChEMBL document CHEMBL1275475, “Potent in vitro activity of tomopenem (CS-023) against methicillin-resistant Staphylococcus aureus and Pseudomonas aeruginosa” (Antimicrob Agents Chemother, 2008).
pIC50: −log10 of the molar value. ≈ marks a conversion by molar mass, not a printed value.

Legend:
MecA [1] = molecular target: T1, MecA (Staphylococcus aureus, UniProt Q7DHH4); test: Binding affinity to PBP2a in methicillin-resistant Staphylococcus aureus 12386-1 by [14C]benzylpenicillin labelled competitive assay
T1 sequence (Q7DHH4 whole entry): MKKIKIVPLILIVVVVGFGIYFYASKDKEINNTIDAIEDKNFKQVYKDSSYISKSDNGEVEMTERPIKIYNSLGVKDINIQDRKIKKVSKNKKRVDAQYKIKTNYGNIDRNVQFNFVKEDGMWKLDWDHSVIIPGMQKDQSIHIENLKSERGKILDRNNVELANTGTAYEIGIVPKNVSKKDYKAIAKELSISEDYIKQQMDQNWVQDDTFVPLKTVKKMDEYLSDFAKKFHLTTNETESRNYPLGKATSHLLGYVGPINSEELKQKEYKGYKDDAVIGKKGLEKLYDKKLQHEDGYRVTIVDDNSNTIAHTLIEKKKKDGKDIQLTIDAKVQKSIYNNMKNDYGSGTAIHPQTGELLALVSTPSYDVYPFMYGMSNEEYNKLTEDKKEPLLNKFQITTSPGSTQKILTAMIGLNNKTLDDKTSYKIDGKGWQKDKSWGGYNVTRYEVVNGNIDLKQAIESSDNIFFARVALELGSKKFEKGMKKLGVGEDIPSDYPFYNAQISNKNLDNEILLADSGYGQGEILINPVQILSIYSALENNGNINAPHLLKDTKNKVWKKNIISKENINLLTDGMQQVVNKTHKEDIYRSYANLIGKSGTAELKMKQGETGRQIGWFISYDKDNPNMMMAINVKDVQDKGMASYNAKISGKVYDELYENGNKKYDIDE
Summary of the method: (§1)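 Competition against [14C]benzylpenicillin. Membranes came from penicillinase-plasmid-cured MRSA lysed with lysostaphin (100 μg/ml), DNase (1 μg/ml) and sonication in 50 mM sodium phosphate, 10 mM MgCl2, pH 7.0. They were collected at 5,000 × g for 10 min, then 100,000 × g for 60 min, at final 8 mg/ml protein. Compound was added for 30 min, then label for 30 min, at 37°C. IC50 for 50% label-binding inhibition to PBP 2a was read by imaging analyzer.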

Staphylococcus aureus [2] = test: Antibacterial activity against methicillin-resistant Staphylococcus aureus by broth microdilution method; type: functional
Summary of the method: (§2)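 Standard broth microdilution in cation-adjusted Mueller-Hinton broth (25 mg Ca2+ and 12.5 mg Mg2+ per liter), inoculum 4×10^5 CFU/ml. Isolates were 60 German MRSA clinical strains, and penicillinase-plasmid-cured MRSA 123-1 and 12386-1. QC strain was S. aureus ATCC 29213.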

Pseudomonas aeruginosa [3] = test: Antibacterial activity against beta-lactamase-overproducing Pseudomonas aeruginosa N043 by broth microdilution method; type: functional
Summary of the method: (§3)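 Standard broth microdilution in cation-adjusted Mueller-Hinton broth (25 mg Ca2+ and 12.5 mg Mg2+ per liter), inoculum 4×10^5 CFU/ml, against P. aeruginosa PAO1 or its laboratory mutants with defined resistance mechanisms. MIC was the lowest concentration completely inhibiting […] growth in wells. Determinations were done in duplicate.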

Pseudomonas aeruginosa [4] = test: Antibacterial activity against Pseudomonas aeruginosa N092 expressing MexE-MexF-OprN gene and OprD mutant gene and harboring nfxC mutant gene by broth microdilution method
Pseudomonas aeruginosa [5] = test: Antibacterial activity against Pseudomonas aeruginosa COR6 expressing MexC-MexD-OprJ gene by broth microdilution method; type: functional; summary of the method: as §3
MecA [6] = molecular target: T1, MecA; test: Binding affinity to PBP2a in methicillin-resistant Staphylococcus aureus 123-1 by [14C]benzylpenicillin labelled competitive assay; summary of the method: as §1
Staphylococcus aureus [7] = test: Antibacterial activity against methicillin-resistant Staphylococcus aureus 123-1 expressing PBP 2a by broth microdilution method; type: functional; summary of the method: as §2
Pseudomonas aeruginosa [8] = test: Antibacterial activity against Pseudomonas aeruginosa clinical isolates by broth microdilution method; type: functional
Summary of the method: (§4)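 Broth microdilution in cation-adjusted Mueller-Hinton broth (25 mg Ca2+ and 12.5 mg Mg2+ per liter), inoculum 4×10^5 CFU/ml. MIC was the lowest concentration completely inhibiting visible growth in wells. European clinical isolates were tested with S. aureus ATCC 29213 and P. aeruginosa ATCC 27853 as quality controls. PAO1-derived mutants were run in duplicate.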

Pseudomonas aeruginosa [9] = test: Antibacterial activity against beta-lactamase-overproducing and OprD-deficient Pseudomonas aeruginosa N044 by broth microdilution method; type: functional; summary of the method: as §3
Pseudomonas aeruginosa [10] = test: Antibacterial activity against Pseudomonas aeruginosa PAO1 by broth microdilution method; type: functional; summary of the method: as §3
Pseudomonas aeruginosa [11] = test: Antibacterial activity against OprD-deficient Pseudomonas aeruginosa MR08 by broth microdilution method; type: functional; summary of the method: as §3
Pseudomonas aeruginosa [12] = test: Antibacterial activity against imipenem-resistant Pseudomonas aeruginosa clinical isolates by broth microdilution method; type: functional
Summary of the method: (§5)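 Standard broth microdilution in cation-adjusted Mueller-Hinton broth (25 mg Ca2+ and 12.5 mg Mg2+ per liter), inoculum 4×10^5 CFU/ml. MIC is the lowest concentration completely inhibiting […] growth in wells. […] P. aeruginosa ATCC 27853 serves as QC strain.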

Pseudomonas aeruginosa [13] = test: Antibacterial activity against beta-lactamase and MexA-MexB-OprM-overproducing Pseudomonas aeruginosa N045 by broth microdilution method; type: functional; summary of the method: as §4
Pseudomonas aeruginosa [14] = test: Antibacterial activity against Pseudomonas aeruginosa N091 by broth microdilution method; type: functional; summary of the method: as §3
Staphylococcus aureus [15] = test: Antibacterial activity against methicillin-resistant Staphylococcus aureus 12386-1 expressing PBP 2a by broth microdilution method; type: functional; summary of the method: as §2
Pseudomonas aeruginosa [16] = test: Antibacterial activity against MexA-MexB-OprM-overproducing Pseudomonas aeruginosa OCR1 by broth microdilution method; type: functional; summary of the method: as §3
Pseudomonas aeruginosa [17] = test: Antibacterial activity against MexA-MexB-OprM-overproducing and OprD-deficient Pseudomonas aeruginosa N041 by broth microdilution method; type: functional; summary of the method: as §3
Pseudomonas aeruginosa [18] = test: Ratio of MIC for Pseudomonas aeruginosa MR08 to MIC for Pseudomonas aeruginosa PAO1; type: functional
Summary of the method: (§6)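 MICs were measured for PAO1-derived resistance mutants and the parent PAO1 by broth microdilution in cation-adjusted Mueller-Hinton broth (25 mg/liter Ca2+, 12.5 mg/liter Mg2+), inoculum 4×10^5 CFU/ml, in duplicate. MIC was the lowest concentration with complete growth inhibition. The ratio is the mutant MIC divided by the PAO1 MIC.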

Pseudomonas aeruginosa [19] = test: Ratio of MIC for Pseudomonas aeruginosa OCR1 to MIC for Pseudomonas aeruginosa PAO1; type: functional; summary of the method: as §6
Pseudomonas aeruginosa [20] = test: Ratio of MIC for Pseudomonas aeruginosa N044 to MIC for Pseudomonas aeruginosa PAO1; type: functional; summary of the method: as §6
Pseudomonas aeruginosa [21] = test: Ratio of MIC for Pseudomonas aeruginosa N043 to MIC for Pseudomonas aeruginosa PAO1; type: functional; summary of the method: as §6
Pseudomonas aeruginosa [22] = test: Ratio of MIC for Pseudomonas aeruginosa N045 to MIC for Pseudomonas aeruginosa PAO1; type: functional; summary of the method: as §6
Pseudomonas aeruginosa [23] = test: Ratio of MIC for Pseudomonas aeruginosa COR6 to MIC for Pseudomonas aeruginosa PAO1; type: functional; summary of the method: as §6
Pseudomonas aeruginosa [24] = test: Ratio of MIC for Pseudomonas aeruginosa N092 to MIC for Pseudomonas aeruginosa PAO1; type: functional; summary of the method: as §6
Pseudomonas aeruginosa [25] = test: Ratio of MIC for Pseudomonas aeruginosa N041 to MIC for Pseudomonas aeruginosa PAO1; type: functional; summary of the method: as §6
Pseudomonas aeruginosa [26] = test: Antibacterial activity against meropenem-resistant Pseudomonas aeruginosa clinical isolates by broth microdilution method; type: functional; summary of the method: as §5

Compound | pIC50 (MecA [1]) | MIC50 (Staphylococcus aureus [2]) [µg/mL] | MIC (Pseudomonas aeruginosa [3]) [µg/mL] | MIC (Pseudomonas aeruginosa [4]) [µg/mL] | MIC (Pseudomonas aeruginosa [5]) [µg/mL] | MIC (Pseudomonas aeruginosa [9]) [µg/mL] | MIC (Pseudomonas aeruginosa [10]) [µg/mL] | MIC (Pseudomonas aeruginosa [11]) [µg/mL] | MIC (Pseudomonas aeruginosa [13]) [µg/mL] | MIC (Pseudomonas aeruginosa [14]) [µg/mL] | MIC (Pseudomonas aeruginosa [16]) [µg/mL] | MIC (Pseudomonas aeruginosa [17]) [µg/mL] | Ratio (Pseudomonas aeruginosa [18]) | Ratio (Pseudomonas aeruginosa [19]) | Ratio (Pseudomonas aeruginosa [20]) | Ratio (Pseudomonas aeruginosa [21]) | Ratio (Pseudomonas aeruginosa [22]) | Ratio (Pseudomonas aeruginosa [23]) | Ratio (Pseudomonas aeruginosa [24]) | Ratio (Pseudomonas aeruginosa [25]) | also measured
C[C@@H](O)[C@H]1C(=O)N2C(C(=O)O)=C(SCCNC=N)C[C@H]12 [IMIPENEM ANHYDROUS] | 3.60 | 4 (≈ 13.4 µM) | 1 (≈ 3.34 µM) | 4 (≈ 13.4 µM) | 0.5 (≈ 1.67 µM) | 32 (≈ 107 µM) | 1 (≈ 3.34 µM) | 16 (≈ 53.4 µM) | 1 (≈ 3.34 µM) | 1 (≈ 3.34 µM) | 1 (≈ 3.34 µM) | 8 (≈ 26.7 µM) | – | – | – | – | – | – | – | – | MIC90 (Staphylococcus aureus [2]): > 32 µg/mL; pIC50 (MecA [6]): 3.25; MIC (Staphylococcus aureus [7]): 32 µg/mL (≈ 107 µM); MIC50 (Pseudomonas aeruginosa [8]): 2 µg/mL (≈ 6.68 µM); MIC90 (Pseudomonas aeruginosa [8]): 32 µg/mL (≈ 107 µM); MIC (Pseudomonas aeruginosa [12]): ≥ 16 µg/mL; MIC (Staphylococcus aureus [15]): 16 µg/mL (≈ 53.4 µM)
C[C@H]1COc2c(N3CCN(C)CC3)c(F)cc3c(=O)c(C(=O)O)cn1c23.C[C@H]1COc2c(N3CCN(C)CC3)c(F)cc3c(=O)c(C(=O)O)cn1c23.O [LEVOFLOXACIN] | – | – | 0.25 | 8 | 8 | 0.25 | 0.5 | 0.5 | – | 0.5 | – | – | – | – | – | – | – | – | – | – | –
CC(C)(O/N=C(\C(=O)N[C@@H]1C(=O)N2C(C(=O)[O-])=C(C[n+]3ccccc3)CS[C@H]12)c1csc(N)n1)C(=O)O [CEFTAZIDIME] | – | – | 128 (≈ 234 µM) | 1 (≈ 1.83 µM) | 1 (≈ 1.83 µM) | 128 (≈ 234 µM) | 2 (≈ 3.66 µM) | 2 (≈ 3.66 µM) | 128 (≈ 234 µM) | 2 (≈ 3.66 µM) | 8 (≈ 14.6 µM) | 8 (≈ 14.6 µM) | 1 | 4 | 64 | 64 | 64 | 0.5 | 0.5 | 4 | –
C[C@@H](O)[C@H]1C(=O)N2C(C(=O)O)=C(S[C@H]3C[C@@H](C(=O)N4CC[C@H](NC(=O)CNC(=N)N)C4)N(C)C3)[C@H](C)[C@H]12 [TOMOPENEM] | 5.27 | 4 (≈ 7.44 µM) | 0.5 (≈ 0.93 µM) | 0.5 (≈ 0.93 µM) | 0.25 (≈ 0.465 µM) | 8 (≈ 14.9 µM) | 0.25 (≈ 0.465 µM) | 1 (≈ 1.86 µM) | 1 (≈ 1.86 µM) | 0.25 (≈ 0.465 µM) | 0.5 (≈ 0.93 µM) | 2 (≈ 3.72 µM) | 4 | 2 | 32 | 2 | 4 | 1 | 2 | 8 | MIC90 (Staphylococcus aureus [2]): 8 µg/mL (≈ 14.9 µM); pIC50 (MecA [6]): 5.01; MIC (Staphylococcus aureus [7]): 8 µg/mL (≈ 14.9 µM); MIC50 (Pseudomonas aeruginosa [8]): 0.5 µg/mL (≈ 0.93 µM); MIC90 (Pseudomonas aeruginosa [8]): 4 µg/mL (≈ 7.44 µM); MIC (Staphylococcus aureus [15]): 8 µg/mL (≈ 14.9 µM)
C[C@@H](O)[C@H]1C(=O)N2C(C(=O)O)=C(S[C@@H]3CN[C@H](C(=O)N(C)C)C3)[C@H](C)[C@H]12 [MEROPENEM] | 3.86 | 8 (≈ 20.9 µM) | 1 (≈ 2.61 µM) | 1 (≈ 2.61 µM) | 0.5 (≈ 1.3 µM) | 16 (≈ 41.7 µM) | 0.5 (≈ 1.3 µM) | 4 (≈ 10.4 µM) | 2 (≈ 5.22 µM) | 0.5 (≈ 1.3 µM) | 2 (≈ 5.22 µM) | 16 (≈ 41.7 µM) | 8 | 4 | 32 | 2 | 4 | 1 | 2 | 32 | MIC90 (Staphylococcus aureus [2]): 32 µg/mL (≈ 83.4 µM); pIC50 (MecA [6]): 3.47; MIC (Staphylococcus aureus [7]): 32 µg/mL (≈ 83.4 µM); MIC50 (Pseudomonas aeruginosa [8]): 1 µg/mL (≈ 2.61 µM); MIC90 (Pseudomonas aeruginosa [8]): 16 µg/mL (≈ 41.7 µM); MIC (Staphylococcus aureus [15]): 16 µg/mL (≈ 41.7 µM); MIC (Pseudomonas aeruginosa [26]): ≥ 16 µg/mL
NCC[C@H](O)C(=O)N[C@@H]1C[C@H](N)[C@@H](O[C@H]2O[C@H](CN)[C@@H](O)[C@H](O)[C@H]2O)[C@H](O)[C@H]1O[C@H]1O[C@H](CO)[C@@H](O)[C@H](N)[C@H]1O [AMIKACIN] | – | – | 8 (≈ 13.7 µM) | 2 (≈ 3.42 µM) | 0.5 (≈ 0.854 µM) | 8 (≈ 13.7 µM) | 4 (≈ 6.83 µM) | 4 (≈ 6.83 µM) | 8 (≈ 13.7 µM) | 4 (≈ 6.83 µM) | 4 (≈ 6.83 µM) | 4 (≈ 6.83 µM) | 1 | 1 | 2 | 2 | 2 | 0.125 | 0.5 | 1 | –
